Read-outs that look alike come from different tables or passages of the source.
Experiments:
BSF T. brucei [1] = test: Growth inhibition of BSF T. brucei cultures; format: cell-based, Trypanosoma brucei; conditions: for EC50: read-out: BSF EC50, dose-response in triplicate, 384-well format
Procedure, shortened: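 Bloodstream-form T. brucei cultures were treated in triplicate with test compound at 10 μM, with DMSO vehicle as negative control and a reference inhibitor as positive control on each plate. Percent growth inhibition was calculated against DMSO-treated parasites on the same plate. Compounds giving >50% inhibition at 10 μM went to triplicate dose-response curves, and the EC50 was fitted as the concentration killing 50% of parasites.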

[2] = molecular target: rTbHK1 (recombinant T. brucei hexokinase 1); test: rTbHK1 enzyme inhibition assay; format: biochemical, Trypanosoma brucei; conditions: read-out: TbHK1 IC50; dose-response
Procedure, shortened: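 Recombinant TbHK1 was expressed in and isolated from Escherichia coli or yeast. The purified enzyme was tested in triplicate for percent inhibition at 10 μM test compound. IC50 was taken as the concentration giving 50% inhibition of TbHK1 activity.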

[3] = molecular target: rTbHK1 (recombinant T. brucei hexokinase 1); conditions: read-out: rTbHK1 IC50; initial round of SAR study; cited from earlier work
mammalian hexokinase = conditions: cited from earlier work
human cell lines = conditions: cited from earlier work
BSF T. brucei [4] = conditions: cited from earlier work

Work on `N=C(N)c1ccc(OCCCCCOc2ccc(C(=N)N)cc2)cc1` [pentamadine] yielded an EC50 (BSF T. brucei [1]) of 3 ± 1 nM.
For `CC(C)(C)c1ccc(C(=O)Nc2cc(Cl)c(Br)cc2C(=O)O)cc1` [Compound 2], the IC50 [2] is given as 980 ± 67 nM, the IC50 [3] is given as 980 ± 70 nM and the “Impact on a mammalian hexokinase” value (mammalian hexokinase) is given as “no impact”. The “%BSF Growth Inhibition (10 μM)” value (BSF T. brucei [1]; 10 μM, triplicate, vs DMSO controls) was 6.9 ± 3.0%, the EC50 (BSF T. brucei [1]) was over 10000 nM and the “Toxicity toward human cell lines” value (human cell lines) was “no appreciable toxicity”. For the same compound, the “Trypanocidal activity against whole-cell BSF parasites (result in words)” value (BSF T. brucei [4]) was “not an effective trypanocide”.
